ChEMBL document CHEMBL1144110, “Triterpene saponins and lignans from the roots of Pulsatilla chinensis and their cytotoxic activity against HL-60 cells” (J Nat Prod, 1999)
≈ marks a conversion by molar mass, not a printed value.

Tested on: HL-60
Assay: Cytotoxicity against human HL-60 cells after 72 hrs by MTT assay
Assay type: functional, cell-based
Conditions: HL-60, 72 h
Procedure, shortened: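 HL-60 human promyelocytic leukemia cells grown in RPMI 1640 with 10% FBS, L-glutamine and penicillin/streptomycin. Seeded at 3 × 10^4 cells/mL and preincubated 24 h at 37 °C in 5% CO2. Samples added in EtOH–H2O (1:1) at final 0.0001–50 µg/mL, with vehicle controls, for 72 h. MTT then 4 h, formazan dissolved in DMSO, read at 550 nm. IC50 taken from dose-response curves of samples giving >50% inhibition at 10 µg/mL.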

Structure (SMILES) | IC50
C[C@@H]1O[C@@H](O[C@H]2[C@H](O[C@H]3CC[C@]4(C)[C@H]5CC=C6[C@@H]7CC(C)(C)CC[C@]7(C(=O)O)CC[C@@]6(C)[C@]5(C)CC[C@H]4C3(C)C)OC[C@H](O)[C@@H]2O)[C@H](O)[C@H](O[C@@H]2O[C@H](CO)[C@@H](O[C@@H]3O[C@H](CO)[C@@H](O)[C@H](O)[C@H]3O)[C@H](O)[C@H]2O)[C@H]1O | 2.6 µg/mL (≈ 2.45 µM)
CC1(C)CC[C@]2(C(=O)O)CC[C@]3(C)C(=CC[C@@H]4[C@@]5(C)CC[C@H](O[C@@H]6OC[C@H](O[C@@H]7O[C@H](CO)[C@@H](O)[C@H](O)[C@H]7O)[C@H](O)[C@H]6O)[C@@](C)(CO)[C@@H]5CC[C@]43C)[C@@H]2C1 | > 10 µg/mL
C[C@@H]1O[C@@H](O[C@H]2[C@H](O[C@H]3CC[C@]4(C)[C@H]5CC=C6[C@@H]7CC(C)(C)CC[C@]7(C(=O)O)CC[C@@]6(C)[C@]5(C)CC[C@H]4C3(C)C)OC[C@H](O)[C@@H]2O)[C@H](O)[C@H](O[C@@H]2O[C@H](CO)[C@@H](O)[C@H](O)[C@H]2O)[C@H]1O | 3.6 µg/mL (≈ 4.01 µM)
C[C@@H]1O[C@@H](O[C@H]2[C@H](O[C@H]3CC[C@@]4(C)[C@@H](CC[C@]5(C)[C@@H]4CC=C4[C@@H]6CC(C)(C)CC[C@]6(C(=O)O)CC[C@]45C)[C@]3(C)CO)OC[C@H](O)[C@@H]2O)[C@H](O)[C@H](O[C@@H]2O[C@H](CO)[C@@H](O)[C@H](O)[C@H]2O)[C@H]1O | 7.8 µg/mL (≈ 8.54 µM)
C[C@@H]1O[C@@H](O[C@H]2[C@H](O[C@H]3CC[C@]4(C)[C@H]5CC=C6[C@@H]7CC(C)(C)CC[C@]7(C(=O)O)CC[C@@]6(C)[C@]5(C)CC[C@H]4C3(C)C)OC[C@H](O)[C@@H]2O)[C@H](O)[C@H](O)[C@H]1O | 4.4 µg/mL (≈ 5.99 µM)
COC(=O)[C@]12CCC(C)(C)C[C@H]1C1=CC[C@@H]3[C@@]4(C)CC[C@H](O[C@@H]5OC[C@H](O)[C@H](O)[C@H]5O[C@@H]5O[C@@H](C)[C@H](O)[C@@H](O[C@@H]6O[C@H](CO)[C@@H](O[C@@H]7O[C@H](CO)[C@@H](O)[C@H](O)[C@H]7O)[C@H](O)[C@H]6O)[C@H]5O)C(C)(C)[C@@H]4CC[C@@]3(C)[C@]1(C)CC2 | 7.8 µg/mL (≈ 7.27 µM)
COC(=O)[C@]12CCC(C)(C)C[C@H]1C1=CC[C@@H]3[C@@]4(C)CC[C@H](O[C@@H]5OC[C@H](O)[C@H](O)[C@H]5O[C@@H]5O[C@@H](C)[C@H](O)[C@@H](O[C@@H]6O[C@H](CO)[C@@H](O)[C@H](O)[C@H]6O)[C@H]5O)[C@@](C)(CO)[C@@H]4CC[C@@]3(C)[C@]1(C)CC2 | 8 µg/mL (≈ 8.63 µM)
C[C@@H]1O[C@@H](O[C@H]2[C@H](O[C@H]3CC[C@]4(C)[C@H]5CC=C6[C@@H]7CC(C)(C)CC[C@]7(C(=O)O)CC[C@@]6(C)[C@]5(C)CC[C@H]4C3(C)C)OC[C@H](O[C@@H]3O[C@H](CO)[C@@H](O)[C@H](O)[C@H]3O)[C@@H]2O)[C@H](O)[C@H](O[C@@H]2O[C@H](CO)[C@@H](O[C@@H]3O[C@H](CO)[C@@H](O)[C@H](O)[C@H]3O)[C@H](O)[C@H]2O)[C@H]1O | 2.7 µg/mL (≈ 2.21 µM)
COc1cc([C@@H]2OC[C@@H]3[C@H]2CO[C@H]3c2ccc(O)c(OC)c2)ccc1O [(+)-PINORESINOL] | > 10 µg/mL
C[C@@H]1O[C@@H](O[C@H]2[C@H](O[C@H]3CC[C@@]4(C)[C@@H](CC[C@]5(C)[C@@H]4CC=C4[C@@H]6CC(C)(C)CC[C@]6(C(=O)O)CC[C@]45C)[C@]3(C)CO)OC[C@H](O)[C@@H]2O)[C@H](O)[C@H](O)[C@H]1O [ALPHA-HEDERIN] | 7.1 µg/mL (≈ 9.45 µM)
COc1cc([C@@H]2c3cc4c(c(O)c3C[C@H]3COC(=O)[C@@H]32)OCO4)cc(OC)c1OC [BETA-PELTATIN A] | 0.0052 µg/mL (≈ 0.0125 µM)
COc1cc([C@@H]2c3cc4c(cc3[C@@H](O[C@@H]3O[C@@H]5CO[C@@H](C)O[C@H]5[C@H](O)[C@H]3O)[C@H]3COC(=O)[C@H]23)OCO4)cc(OC)c1O [ETOPOSIDE] | 0.3 µg/mL (≈ 0.51 µM)
C[C@@H]1O[C@@H](O[C@H]2[C@H](O[C@H]3CC[C@]4(C)[C@H]5CC=C6[C@@H]7CC(C)(C)CC[C@]7(C(=O)O)CC[C@@]6(C)[C@]5(C)CC[C@H]4C3(C)C)OC[C@H](O[C@@H]3O[C@H](CO)[C@@H](O)[C@H](O)[C@H]3O)[C@@H]2O)[C@H](O)[C@H](O)[C@H]1O [HEDERACOLCHISIDE A1] | 2.3 µg/mL (≈ 2.56 µM)
C[C@@H]1O[C@@H](O[C@H]2[C@H](O[C@H]3CC[C@@]4(C)[C@@H](CC[C@]5(C)[C@@H]4CC=C4[C@@H]6CC(C)(C)CC[C@]6(C(=O)O)CC[C@]45C)[C@]3(C)CO)OC[C@H](O[C@@H]3O[C@H](CO)[C@@H](O)[C@H](O)[C@H]3O)[C@@H]2O)[C@H](O)[C@H](O)[C@H]1O [HEDERACOLCHISIDE A] | 3.8 µg/mL (≈ 4.16 µM)
CC1(C)CC[C@]2(C(=O)O)CC[C@]3(C)C(=CC[C@@H]4[C@@]5(C)CC[C@H](O)C(C)(C)[C@@H]5CC[C@]43C)[C@@H]2C1 [OLEANOLIC_ACID] | > 50 µg/mL
